The source of these data is ChEMBL document CHEMBL4312003, “Optimization of biaryloxazolidinone as promising antibacterial agents against antibiotic-susceptible and antibiotic-resistant gram-positive bacteria” (Eur J Med Chem, 2020).

Data set [1] is described as follows: Drug metabolism in rat plasma assessed as N-[[(5S)-3-[3-fluoro-4-[4-[(E)-piperazin-1-yliminomethyl]phenyl]phenyl]-2-oxo-oxazolidin-5-yl]methyl]acetamide formation administered vig ig route measured by UPLC-QTOF/MS analysis. It is filed as ADME. The conditions noted are these: po.
Data set [2] is described as follows: Metabolic stability in rat assessed as half life measured after intragastric administration. It counts as ADME. As to conditions: in vivo, po.
Data set [3] in a line: Solubility of compound in water by UV spectrophotometric analysis. It is filed as physicochemical.
A short description of data set [4]: Drug metabolism in rat plasma assessed as N-[[(5S)-3-[3-fluoro-4-[3-hydroxy-4-[(E)-(4-methylpiperazin-1-yl)iminomethyl]phenyl]phenyl]-2-oxo-oxazolidin-5-yl]methyl]acetamide formation administered vig ig route measured by UPLC-QTOF/MS analysis. It is filed as ADME. The conditions noted are these: po.
Data set [5] can be described thus: Drug metabolism in rat plasma assessed as 4-[4-[(5S)-5-(acetamidomethyl)-2-oxo-oxazolidin-3-yl]-2-fluoro-phenyl]benzoic acid formation administered vig ig route measured by UPLC-QTOF/MS analysis. It counts as ADME. As to conditions: po.
The nature of data set [6]: Drug metabolism in rat plasma assessed as N-[[(5S)-3-[3-fluoro-4-(4-formylphenyl)phenyl]-2-oxo-oxazolidin-5-yl]methyl]acetamide formation administered vig ig route measured by UPLC-QTOF/MS analysis. It is filed as ADME. The conditions noted are these: po.
For data set [7], the system named is Enterococcus faecium. The data set can be described thus: Antibacterial activity against clinical isolates of vancomycin-resistant Enterococcus faecium assessed as complete reduction in bacterial cell growth by CLSI protocol based broth liquid microdilution method. It is filed as functional. In a few lines:
(§1)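 Broth liquid microdilution per CLSI guidelines; isolates identified on an automated MicroScan system before testing. MIC taken as lowest concentration giving total inhibition of bacterial growth, reported in μg/mL. S. aureus ATCC29213 run as the control strain.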
On the technique in general: Broth dilution looks for growth in wells or tubes with falling amounts of substance.

Data set [8] has as its system Staphylococcus aureus. The data set can be described thus: Antibacterial activity against methicillin-resistant Staphylococcus aureus assessed as complete reduction in bacterial cell growth by CLSI protocol based broth liquid microdilution method. It is filed as functional. In a few lines: as §1
Data set [9] deals with Staphylococcus aureus. The data set can be described thus: Antibacterial activity against methicillin-sensitive Staphylococcus aureus assessed as complete reduction in bacterial cell growth by CLSI protocol based broth liquid microdilution method. It is filed as functional. In short, it runs like this: as §1
Another data set addresses T1, MAO-A (Homo sapiens, UniProt P21397).
T1 sequence (P21397 whole entry): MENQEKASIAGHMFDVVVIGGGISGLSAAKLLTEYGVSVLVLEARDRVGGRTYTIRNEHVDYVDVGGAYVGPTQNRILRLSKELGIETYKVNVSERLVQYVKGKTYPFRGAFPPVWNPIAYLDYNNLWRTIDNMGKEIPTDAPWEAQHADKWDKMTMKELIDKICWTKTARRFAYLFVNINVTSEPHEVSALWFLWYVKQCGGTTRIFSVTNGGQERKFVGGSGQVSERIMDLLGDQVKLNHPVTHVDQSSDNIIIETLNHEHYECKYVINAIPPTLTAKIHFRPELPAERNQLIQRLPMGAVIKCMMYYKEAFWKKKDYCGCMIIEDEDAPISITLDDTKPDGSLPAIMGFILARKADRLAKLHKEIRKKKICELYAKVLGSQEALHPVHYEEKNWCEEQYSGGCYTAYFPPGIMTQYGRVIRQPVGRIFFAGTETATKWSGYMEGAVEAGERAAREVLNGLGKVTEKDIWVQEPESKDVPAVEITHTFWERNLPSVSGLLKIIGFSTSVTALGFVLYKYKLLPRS
Nature of the data set: Inhibition of recombinant human MAO-A (active motif 31502) at 30 uM using luciferin as substrate incubated for 15 mins followed by substrate addition and measured after 60 mins by luminescence based method relative to control. As to conditions: probe luciferin. In short, it runs like this:
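Recombinant human MAO-A was measured with the MAO-Glo kit, modified. Compounds were in DMSO (1% DMSO final) and preincubated with enzyme 15 min at room temperature. Luciferin-derivative substrate was then added and the reaction run 60 min at room temperature. Luciferase detection reagent was added for 20 min and luminescence read. Buffer without enzyme served as the 100% inhibition control; DMSO alone as the no-inhibition control. Percent inhibition = (Max − signal)/(Max − Min)×100.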

Data set [10] deals with Staphylococcus aureus. Nature of the data set: Antibacterial activity against Staphylococcus aureus ATCC 29213 assessed as complete reduction in bacterial cell growth by CLSI protocol based broth liquid microdilution method. It is filed as functional. In short, it runs like this: as §1
The test system of data set [11] is Enterococcus faecium. Nature of the data set: Antibacterial activity against vancomycin-resistant Enterococcus faecium assessed as complete reduction in bacterial cell growth by CLSI protocol based broth liquid microdilution method. It is filed as functional. In short, it runs like this: as §1
Data set [12] is described as follows: Stability in simulated gastric acid assessed as compound remaining at pH 1.2 incubated for 2 hrs. The conditions noted are these: read-out: Stability. It counts as ADME.
Data set [13] deals with Enterococcus faecalis. The data set can be described thus: Antibacterial activity against linezolid-resistant Enterococcus faecalis assessed as complete reduction in bacterial cell growth by CLSI protocol based broth liquid microdilution method. It is filed as functional. In short, it runs like this:
as §1

Another data set deals with HepG2. The data set can be described thus: Cytotoxicity against human HepG2 cells assessed as reduction in cell viability incubated for 48 hrs by MTT assay. The conditions noted are these: HepG2, 48 h. It counts as cell-based. In a few lines: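 HepG2 cells were grown in RPMI1640 with 10% FBS and plated at about 4×10^4 cells/well in MEM. After 24 h at 37 °C in 5% CO2, compounds were added at the indicated final concentrations for 48 h. MTT was added (0.5 mg/mL final) for 4 h at 37 °C and the formazan dissolved in DMSO. Absorbance was read at 492 nm (630 nm reference). Each compound was tested three times; IC50 given as mean ± SD.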

Data set [14] concerns Staphylococcus aureus. The data set can be described thus: Antibacterial activity against clinical isolates of methicillin-sensitive Staphylococcus aureus assessed as reduction in bacterial cell growth by CLSI protocol based broth microdilution method. It counts as functional. In short, it runs like this: as §1
Data set [15] can be described thus: Stability in simulated gastric acid assessed as compound remaining at pH 1.2 incubated for 1 hr. It counts as ADME. As to conditions: read-out: Stability.
The nature of data set [16]: Stability in simulated gastric acid assessed as compound remaining at pH 1.2 incubated for 0.5 hrs. It counts as ADME. As to conditions: read-out: Stability.
Data set [17] can be described thus: Stability in simulated gastric acid assessed as compound remaining at pH 1.2 incubated for 1.5 hrs. It is filed as ADME. The conditions noted are these: read-out: Stability.
For data set [18], the system named is Staphylococcus aureus. The data set can be described thus: Potency index, ratio of MIC of linezolid to MIC of compound for antibacterial activity against clinical isolates of methicillin-sensitive Staphylococcus aureus by CLSI protocol based broth liquid microdilution method. It counts as functional.
Data set [19] deals with Enterococcus faecalis. The data set can be described thus: Antibacterial activity against clinical isolates of linezolid-resistant Enterococcus faecalis assessed as complete reduction in bacterial cell growth by CLSI protocol based broth liquid microdilution method. It is filed as functional. In a few lines: as §1

Molecules are shown by their SMILES. Converted amounts (≈) assume the structure as drawn.

For orientation: half-life means the time needed for the level to fall by half in the phase considered. A word on the solubility: it is how much of the substance goes into solution per volume. High values mean much dissolved substance, low ones little dissolved substance. For the compound `CC(=O)NC[C@H]1CN(c2ccc(-c3ccc(/C=N/N4CCN(C)CC4)cc3)c(F)c2)C(=O)O1`, the Drug metabolism entry in data set [1], in data set [4], in data set [5] and in data set [6] was “Metabolite_Detected” throughout. The half-life in data set [2] is 2.7 h. The amount in solution in data set [3] (solubility) came to 11.9 µg/mL (≈ 26.2 µM).

By MIC is commonly meant the smallest concentration in the dilution series that meets the test's criterion for growth inhibition. A word on the inhibition: it is the change of the read-out against control, counted positive when it falls. One may read the IC50 as the concentration that gives 50% inhibition. Consider `CC(=O)NC[C@H]1CN(c2ccc(-c3ccc(/C=N/N4CCSCC4)c(O)c3)c(F)c2)C(=O)O1`, for which the MIC in the data set on Enterococcus faecium [7] is 0.125 to 0.25 µg/mL (≈ 0.265 to 0.529 µM); in the data set on Staphylococcus aureus [8], 0.125 µg/mL (≈ 0.265 µM); with Staphylococcus aureus [9] it was 0.125 µg/mL (≈ 0.265 µM); in the data set with Staphylococcus aureus [10] it was 0.125 µg/mL (≈ 0.265 µM); in the data set on Enterococcus faecium [11], 0.125 µg/mL (≈ 0.265 µM); with Enterococcus faecalis [13], 0.125 µg/mL (≈ 0.265 µM). Besides, the MIC in the data set with Staphylococcus aureus [14] and in the data set on Enterococcus faecalis [19] was 0.125 to 0.25 µg/mL (≈ 0.265 to 0.529 µM) in each case. In addition, the inhibition at 1 h, 30 µM at MAO-A is 62%. Further, the remaining at 2 h in data set [12] is 75.9%. For the same compound, the IC50 in the data set with HepG2 was above 25 µM. Besides, the remaining at 1 h in data set [15] is 94.6%. Further, the remaining at 0.5 h in data set [16] was 96%. The remaining at 1.5 h in [17] was 82.9%. In the data set on Staphylococcus aureus [18], the Ratio was 4 - 32.
